Consider 23 compounds from ChEMBL document CHEMBL3593169, “Cytotoxic Homoisoflavones from the Bulbs of Bellevalia eigii” (J Nat Prod, 2015).

pIC50: −log10 of the molar value. In brackets after ≈: the same amount, converted by molar mass. Activity calls are given as the source filed them. The calls are words filed in the database; no cut-off is given here. A value given as a limit tells only on which side of the number the result lay.

The test system of one assay is MDA-MB-435. The experiment in a line: Cytotoxicity against human MDA-MB-435 cells assessed as reduction in cell growth incubated for 72 hrs. In kind it is functional, cell-based. The conditions noted are these: MDA-MB-435, 72 h. The essentials: (§1)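 Cells grown in RPMI 1640 with 10% FBS, penicillin and streptomycin at 37 °C, 5% CO2. Log-phase cells trypsinized, washed twice, seeded at about 5,000 per well and left overnight. Compounds in DMSO added for 72 h at 37 °C. Viability read by MTS-type absorbance assay (CellTiter 96 AQueous One). IC50 in μM relative to DMSO control. Vinblastine as positive control.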

Another assay has as its system HT-29. The experiment in a line: Cytotoxicity against human HT-29 cells assessed as reduction in cell growth incubated for 72 hrs. In kind it is functional, cell-based. The conditions noted are these: HT-29, 72 h. In short, it runs like this: as §1
The next assay deals with Staphylococcus aureus. The experiment in a line: Antimicrobial activity against Staphylococcus aureus incubated for 4 days by broth microdilution method. Type of assay: functional. In short, it runs like this: (§2)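 Broth microdilution in 1/10-strength BHIB+S; 2-fold compound dilution series inoculated with cell suspension. Incubated 4 days; growth scored visually by turbidity. MIC taken as lowest concentration with no turbidity relative to negative control. Each compound run in triplicate.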

The next assay deals with Escherichia coli. The experiment in a line: Antimicrobial activity against Escherichia coli incubated for 4 days by broth microdilution method. Type of assay: functional. In short, it runs like this: as §2
In general terms: In broth dilution the organism is exposed to a series of concentrations in liquid medium.

Assay [1] concerns Mycolicibacterium smegmatis. The experiment in a line: Antimicrobial activity against Mycobacterium smegmatis incubated for 4 days by broth microdilution method. Type of assay: functional. In short, it runs like this: as §2
The next assay relates to Candida albicans. The experiment in a line: Antimicrobial activity against Candida albicans incubated for 4 days by broth microdilution method. In kind it is functional. The essentials:
as §2

In the next assay the test system is Aspergillus niger. The experiment in a line: Antimicrobial activity against Aspergillus niger incubated for 4 days by broth microdilution method. In kind it is functional. In short, it runs like this: as §2

Regarding `O=C1c2c(O)cc(O)cc2OC[C@H]1Cc1ccc(O)cc1`, the pIC50 with MDA-MB-435 and with HT-29 was < 4.70 in each case. Besides, the MIC against Staphylococcus aureus (96 h) was > 125 µg/mL; in the assay on Escherichia coli (96 h), > 125 µg/mL; in assay [1] (96 h) it was 63 µg/mL (≈ 220 µM); with Candida albicans (96 h) it was > 125 µg/mL; against Aspergillus niger (96 h), > 125 µg/mL.
For the compound `COc1cc2c(cc1O)C[C@]21COc2cc(O)cc(O)c2C1=O`, the pIC50 in the assay on MDA-MB-435 and in the assay with HT-29 was < 4.70 in each case. Also, the MIC entry (in the assay on Staphylococcus aureus; with Escherichia coli; in assay [1]; in the assay with Candida albicans; in the assay on Aspergillus niger) was “inactive” throughout.
In the case of `O=C1/C(=C/c2ccc(O)cc2)COc2cc(O)cc(O)c21`, the pIC50 in the assay on MDA-MB-435 and with HT-29 was < 4.70 each time. Moreover, the MIC result (with Staphylococcus aureus; in the assay on Escherichia coli; in assay [1]; in the assay on Candida albicans; with Aspergillus niger) was “inactive” throughout.
Regarding `COc1cc(O)c2c(c1OC)OC/C(=C\c1ccc(O)c(O)c1)C2=O`, the pIC50 with MDA-MB-435 is 5.34; in the assay with HT-29, < 4.70. Moreover, the MIC with Staphylococcus aureus (96 h) was 93 µg/mL (≈ 270 µM); in the assay on Escherichia coli (96 h), > 93 µg/mL; in assay [1] (96 h), 47 µg/mL (≈ 137 µM); in the assay on Candida albicans (96 h) it was > 93 µg/mL; against Aspergillus niger (96 h), > 93 µg/mL.
With `COc1cc(O)c2c(c1)OC[C@@](O)(Cc1ccc(O)cc1)C2=O`, the pIC50 in the assay on MDA-MB-435 and in the assay on HT-29 was < 4.70 in each case. Also, the MIC entry (with Staphylococcus aureus; with Escherichia coli; in assay [1]; in the assay on Candida albicans; with Aspergillus niger) was “inactive” in each case.
As for `CC[C@]1(O)C[C@@H]2CN(CCc3c([nH]c4ccccc34)[C@@](C(=O)OC)(c3cc4c(cc3OC)N(C)[C@H]3[C@@](O)(C(=O)OC)[C@H](OC(C)=O)[C@]5(CC)C=CCN6CC[C@]43[C@@H]65)C2)C1` [VINBLASTINE], the pIC50 is 9.30 in the assay with MDA-MB-435 and 8.35 in the assay on HT-29.
`CN[C@H](CC(C)C)C(=O)N[C@H]1C(=O)N[C@@H](CC(N)=O)C(=O)N[C@H]2C(=O)N[C@H]3C(=O)N[C@H](C(=O)N[C@H](C(=O)O)c4cc(O)cc(O)c4-c4cc3ccc4O)[C@H](O)c3ccc(c(Cl)c3)Oc3cc2cc(c3O[C@@H]2O[C@H](CO)[C@@H](O)[C@H](O)[C@H]2O[C@H]2C[C@](C)(N)[C@H](O)[C@H](C)O2)Oc2ccc(cc2Cl)[C@H]1O` [VANCOMYCIN] showed an MIC in the assay on Staphylococcus aureus (96 h) of 0.25 µg/mL (≈ 0.173 µM).
As to `C[C@@H]1[C@H](O)[C@@H](C)/C=C/C=C/C=C/C=C/C=C/C=C/C=C/[C@H](O[C@@H]2O[C@H](C)[C@@H](O)[C@H](N)[C@@H]2O)C[C@@H]2O[C@](O)(C[C@@H](O)C[C@@H](O)[C@H](O)CC[C@@H](O)C[C@@H](O)CC(=O)O[C@H]1C)C[C@H](O)[C@H]2C(=O)O` [AMPHOTERICIN B], the MIC in the assay on Candida albicans (96 h) was found to be 16 µg/mL (≈ 17.3 µM); with Aspergillus niger (96 h) it was 31 µg/mL (≈ 33.5 µM).
For `CS/C=C/C(=O)OC[C@H](O)c1ccccc1`, the pIC50 in the assay on MDA-MB-435 and in the assay with HT-29 was < 4.70 in each case. Moreover, the MIC entry (in the assay with Staphylococcus aureus; in the assay with Escherichia coli; in assay [1]; with Candida albicans; in the assay with Aspergillus niger) was “inactive” in each case.
As for `COc1cc(O)c2c(c1O)OC[C@@H](Cc1ccc(O)cc1)C2=O`, the pIC50 with MDA-MB-435 and in the assay with HT-29 was < 4.70 throughout. Further, the MIC entry (in the assay with Staphylococcus aureus; in the assay on Escherichia coli; in assay [1]; in the assay with Candida albicans; in the assay with Aspergillus niger) was “inactive” throughout.
On to `COc1c(O)c(O)c2c(c1OC)OC[C@@H](Cc1ccc(O)cc1)C2=O`, for which the pIC50 with MDA-MB-435 and with HT-29 was < 4.70 in each case. The MIC entry (with Staphylococcus aureus; in the assay on Escherichia coli; in assay [1]; with Candida albicans; in the assay with Aspergillus niger) was “inactive” each time.
On to `COc1ccc(C[C@@H]2COc3cc(O)cc(O)c3C2=O)cc1O`, for which the pIC50 is 6.00 in the assay on MDA-MB-435 and < 4.70 with HT-29. Also, the minimum inhibitory concentration (MIC) with Staphylococcus aureus (96 h) was > 138 µg/mL; in the assay with Escherichia coli (96 h), > 138 µg/mL; in assay [1] (96 h), 17 µg/mL (≈ 53.7 µM); against Candida albicans (96 h), > 138 µg/mL; against Aspergillus niger (96 h), > 138 µg/mL.
For `O=C1c2c(O)cc(O)cc2OC[C@H]1Cc1ccc(O)c(O)c1`, the pIC50 in the assay with MDA-MB-435 and with HT-29 was < 4.70 throughout. For the same compound, the MIC entry (in the assay on Staphylococcus aureus; in the assay with Escherichia coli; in assay [1]; in the assay with Candida albicans; with Aspergillus niger) was “inactive” in each case.
As for `COc1cc(O)c2c(c1OC)OC[C@@H](Cc1ccc(O)c(O)c1)C2=O`, the negative-log IC50 (pIC50) in the assay on MDA-MB-435 and in the assay on HT-29 was < 4.70 in each case. The MIC result (in the assay on Staphylococcus aureus; with Escherichia coli; in assay [1]; in the assay with Candida albicans; in the assay with Aspergillus niger) was “inactive” each time.
With `COc1cc(O)c2c(c1OC)OCCC2=O`, the pIC50 in the assay with MDA-MB-435 and in the assay on HT-29 was < 4.70 in each case. Further, the MIC result (in the assay with Staphylococcus aureus; in the assay with Escherichia coli; in assay [1]; in the assay on Candida albicans; in the assay on Aspergillus niger) was “inactive” each time.
Take `COc1cc(O)c2c(c1OC)OC[C@@H](Cc1ccc(O)cc1)C2=O`: the pIC50 in the assay on MDA-MB-435 and with HT-29 was < 4.70 throughout. The MIC result (in the assay on Staphylococcus aureus; in the assay with Escherichia coli; in assay [1]; with Candida albicans; in the assay with Aspergillus niger) was “inactive” throughout.
Consider `COc1cc(O)c2c(c1OC)OC/C(=C\c1ccc(O)cc1)C2=O`, for which the pIC50 was 4.88 in the assay with MDA-MB-435 and < 4.70 with HT-29. In addition, the MIC entry (with Staphylococcus aureus; with Escherichia coli; in assay [1]; in the assay with Candida albicans; in the assay on Aspergillus niger) was “inactive” throughout.
With `COc1c(O)cc(O)c2c1OC/C(=C\c1ccc(O)cc1)C2=O`, the negative logarithm of the IC50 (pIC50) in the assay with MDA-MB-435 and with HT-29 was < 4.70 each time. For the same compound, the minimum inhibitory concentration (MIC) was > 48 µg/mL against Staphylococcus aureus (96 h); > 48 µg/mL in the assay on Escherichia coli (96 h); 24 µg/mL (≈ 76.4 µM) in assay [1] (96 h); > 48 µg/mL against Candida albicans (96 h); > 48 µg/mL against Aspergillus niger (96 h).
Regarding `COc1cc2c(c(O)c1O)C(=O)[C@H](Cc1ccc(O)cc1)CO2`, the negative-log IC50 (pIC50) in the assay on MDA-MB-435 and with HT-29 was < 4.70 each time. Moreover, the MIC entry (in the assay on Staphylococcus aureus; in the assay on Escherichia coli; in assay [1]; in the assay on Candida albicans; in the assay with Aspergillus niger) was “inactive” in each case.
In turn, `CC1(C)S[C@@H]2[C@H](NC(=O)[C@H](N)c3ccccc3)C(=O)N2[C@H]1C(=O)O` [AMPICILLIN] came in with an MIC in the assay with Escherichia coli (96 h) of 8 µg/mL (≈ 22.9 µM).
With `O=C(O)c1cn(C2CC2)c2cc(N3CCNCC3)c(F)cc2c1=O` [CIPROFLOXACIN], in assay [1] (96 h), the MIC came out at 2 µg/mL (≈ 6.04 µM).
For `COc1cc(/C=C/C(=O)NCCc2ccc(O)cc2)ccc1O` [N-TRANS-FERULOYL TYRAMINE], the pIC50 in the assay with MDA-MB-435 and with HT-29 was < 4.70 each time. The MIC result (in the assay with Staphylococcus aureus; in the assay on Escherichia coli; in assay [1]; in the assay with Candida albicans; in the assay on Aspergillus niger) was “inactive” each time.
Take `COc1ccc(C[C@@H]2COc3c(OC)c(OC)cc(O)c3C2=O)cc1O`: the pIC50 is 5.96 in the assay with MDA-MB-435 and 4.76 in the assay on HT-29. Moreover, the MIC entry (in the assay with Staphylococcus aureus; in the assay with Escherichia coli; in assay [1]; in the assay with Candida albicans; in the assay on Aspergillus niger) was “inactive” in each case.

By pIC50 is commonly meant −log10 of the IC50, conventionally taken in molar units. As usually defined, the MIC is the least concentration at which growth counts as inhibited.
